A short description of series [1]: Selectivity index, ratio of CC50 for Influenza A virus (A/Brisbane/10/2007(H3N2)) infected MDCK cells to EC50 for antiviral activity against Influenza A virus (A/Brisbane/10/2007(H3N2)). The format is toxicity, cell-based. To be noted: dog; read-out: Ratio CC50/EC50.
Series [2] can be described thus: Antiviral activity against Influenza A virus (A/Viet Nam/1203/2004(H5N1)) infected in MDCK cells. The format is functional, cell-based.
A short description of series [3]: Selectivity index, ratio of CC50 for Influenza B virus (B/Florida/4/2006) infected MDCK cells to EC50 for antiviral activity against Influenza B virus (B/Florida/4/2006) in MDCK cells. The format is toxicity, cell-based. Particulars: dog; read-out: Ratio CC50/EC50.
The nature of series [4]: Antiviral activity against Influenza A virus (A/California/07/2009(H1N1)) infected in MDCK cells. The format is functional, cell-based.
Series [5] in a line: Antiviral activity against Influenza A virus (A/Brisbane/10/2007(H3N2)) infected in MDCK cells. The format is functional, cell-based.
A short description of series [6]: Cytotoxicity against Influenza A virus (A/Viet Nam/1203/2004(H5N1)) infected MDCK cells. The format is cell-based, Canis lupus familiaris. Particulars: dog.
Series [7] is described as follows: Cytotoxicity against Influenza A virus (A/Brisbane/10/2007(H3N2)) infected MDCK cells. Particulars: dog. The format is cell-based, Canis lupus familiaris.
The next series concerns Influenza B virus. The experiment in a line: Antiviral activity against Influenza B virus (B/Florida/4/2006) in MDCK cells. The format is functional, cell-based. To be noted: B/Florida/4/2006, MDCK.
Series [8] is described as follows: Cytotoxicity against Influenza A virus (A/California/07/2009(H1N1)) infected MDCK cells. The format is cell-based, Canis lupus familiaris. To be noted: dog.
The nature of series [9]: Selectivity index, ratio of CC50 for Influenza A virus (A/Viet Nam/1203/2004(H5N1)) infected MDCK cells to EC50 for antiviral activity against Influenza A virus (A/Viet Nam/1203/2004(H5N1)) infected in MDCK cells. Particulars: dog; read-out: Ratio CC50/EC50. The format is toxicity, cell-based.
Series [10] is described as follows: Selectivity index, ratio of CC50 for Influenza A virus (A/California/07/2009(H1N1)) infected MDCK cells to EC50 for antiviral activity against Influenza A virus H1N1 (A/California/07/2009(H1N1)) infected in MDCK cells. To be noted: dog; read-out: Ratio CC50/EC50. The format is toxicity, cell-based.
Series [11] is described as follows: Cytotoxicity against Influenza B virus (B/Florida/4/2006) infected MDCK cells. The format is cell-based, Canis lupus familiaris. To be noted: dog.
Series [12] can be described thus: Cytotoxicity against HBV infected human HepG2(2.2.15) cells. The format is cell-based. Particulars: HBV infected HepG2(2.2.15) cells. The method in brief:
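Toxicity was measured on confluent 2.2.15 cells alongside the primary anti-HBV assay. CC50 is given in µM.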

A further series deals with Hepatitis B virus. The series can be described thus: Antiviral activity against HBV infected in human HepG2(2.2.15) cells. The format is functional, organism-based. The method in brief:
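Primary anti-HBV screen in confluent 2.2.15 cells, run alongside a toxicity assay in the same cells. Compounds were supplied as DMSO solutions.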

The subject of the next series is Hepatitis C virus. The experiment in a line: Antiviral activity against HCV infected in human Huh7ET cells assessed as reduction in HCV RNA-derived luciferase activity at 20 uM by luciferase reporter gene assay. The format is functional, Hepacivirus hominis. Particulars: Huh-7. The method in brief: (§1)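 HCV RNA replicon assay in Huh7 ET cells. Compounds were added in triplicate at a single concentration of 20 µM. Antiviral activity was read as HCV RNA-derived luciferase signal, expressed as % of control. Toxicity was read as β-actin RNA, % of control. SI = toxicity/antiviral activity. Interferon-α (2 IU/mL) was the positive control.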

Series [13] is described as follows: Selectivity index, ratio of toxicity against human Huh7ET cells assessed as reduction in beta-actin RNA levels at 20 uM to antiviral activity against HCV infected in human Huh7ET cells assessed as reduction in HCV RNA-derived luciferase activity at 20 uM by luciferase reporter gene assay. The format is cell-based, Huh-7. Particulars: read-out: Selectivity Index. The method in brief:
as §1
On the technique in general: In a reporter assay the amount or activity of a reporter protein is the signal.

Series [14] can be described thus: Toxicity against human Huh7ET cells assessed as reduction in beta-actin RNA levels at 20 uM. The format is cell-based, Huh-7. To be noted: values are per cent of control. The method in brief: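 HCV RNA replicon assay in Huh7 ET cells. Compounds were added in triplicate at a single concentration of 20 µM. Cytotoxicity was read as β-actin RNA as % of control, alongside HCV RNA-derived luciferase activity. Interferon-α (2 IU/mL) was the positive control.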

Each structure is given as a SMILES string. Where only a bound is given, the exact number is not on record here.

For `CC(C)C1=C[C@]23CC[C@@H]4[C@](C)(CCC[C@@]4(C)C(=O)O)[C@H]2C[C@H]1[C@H]1C(=O)OC(=O)[C@H]13`, the selectivity ratio in [1] came to 1.2; in series [3], 1.3; in series [9], 1.1; in series [10], 1.5. Moreover, the EC50 in [2] is 32 µM; in [4], 31 µM; in series [5], 37 µM; in the series on Influenza B virus it was 27 µM. The CC50 in series [6] was found to be 35 µM; in series [7] it was 44 µM; in series [8], 48 µM; in series [11], 36 µM.

Take `CC(C)C1=C[C@@]23CC[C@@H]4[C@](C)(CCC[C@@]4(C)C(=O)O)[C@H]2C[C@@H]1[C@H]1C(=O)CCC(=O)[C@H]13`: the figures for the selectivity ratio in series [1] and in series [3] were 1.1 and 4, respectively. In addition, the CC50 turned out to be 62 µM in [12], 36 µM in [7] and 34 µM in series [11]. In addition, the EC50 was more than 10 µM with Hepatitis B virus, 32 µM in series [5] and 8.6 µM with Influenza B virus. In addition, the EC90 in the series on Hepatitis B virus is more than 10 µM. In addition, the inhibition at 20 µM in the series with Hepatitis C virus is 0%. The selectivity ratio at 20 µM in series [13] was less than 1. Besides, the response, % of control at 20 µM in series [14] (Huh7ET cells) is 88%.

Consider `COC(=O)[C@]1(C)CCC[C@]2(C)[C@H]3C[C@H]4C(C(C)C)=C[C@]3(CC[C@H]21)[C@@H]1C(=O)[C@H]2O[C@H]2C(=O)[C@@H]14`, for which the EC50 was 3.2 µM in [2], 29 µM in [4], more than 23 µM in series [5] and 3.2 µM with Influenza B virus. Further, the figures for the selectivity ratio in series [3], in series [9] and in series [10] were 1, 1 and 1.2, respectively. Also, the CC50 in [6] worked out at 3.3 µM; in series [7], 23 µM; in [8], 34 µM; in [11] it was 3.3 µM.

As to `COC(=O)[C@]12CCC(=O)[C@H]1[C@@]13C=C(C(C)C)[C@@H]2C[C@@H]1[C@@]1(C)CCC[C@@](C)(C(=O)OC)[C@@H]1CC3`, the selectivity ratio in [1] was determined as 1; in [9] it was 1; in series [10], 1.1. The EC50 was 32 µM in series [2], 31 µM in series [4], 32 µM in [5] and more than 31 µM with Influenza B virus. The CC50 in [6] was 32 µM; in [7], 33 µM; in series [8], 34 µM; in series [11], 31 µM.

As to `COC(=O)[C@]12CC[C@H](O)[C@H]1[C@@]13C=C(C(C)C)[C@@H]2C[C@@H]1[C@@]1(C)CCC[C@@](C)(C(=O)OC)[C@@H]1CC3`, the EC50 is 3.2 µM in [2], 32 µM in series [4], more than 24 µM in series [5] and more than 3.1 µM in the series on Influenza B virus. For the same compound, the CC50 in [6] came to 3.2 µM; in series [7], 24 µM; in [8], 35 µM; in series [11] it was 3.1 µM. Further, the selectivity ratio in [9] was determined as 1; in series [10], 1.1.

As to `COC(=O)[C@]1(C)CCC[C@]2(C)[C@H]3C[C@H]4C(C(C)C)=C[C@]3(CC[C@H]21)[C@@H]1C(=O)OC(=O)[C@@H]14`, the selectivity ratio in series [1] was 1; in series [9] it was 1.5; in series [10], 1.1. Besides, the EC50 was 21 µM in series [2], 31 µM in series [4], 32 µM in series [5] and more than 8.7 µM in the series on Influenza B virus. In addition, the CC50 turned out to be 32 µM in series [6], 33 µM in [7], 35 µM in series [8] and 8.7 µM in series [11].

As for `COC(=O)[C@H](C)NC(=O)[C@]1(C)CCC[C@]2(C)[C@H]3C[C@H]4C(C(C)C)=C[C@]3(CC[C@H]21)[C@@H]1C(=O)OC(=O)[C@@H]14`, the selectivity ratio in series [1] was determined as 1; in [3], 1; in series [9] it was 1; in series [10] it was 1.1. In addition, the EC50 (in series [2]; in series [4]; in series [5]; in the series with Influenza B virus) was 32 µM in each case. Also, the CC50 in series [6] was 33 µM; in series [7], 33 µM; in series [8], 34 µM; in series [11] it was 33 µM.

Take `COC(=O)[C@H](CCSC)NC(=O)[C@]1(C)CCC[C@]2(C)[C@H]3C[C@H]4C(C(C)C)=C[C@]3(CC[C@H]21)[C@@H]1C(=O)OC(=O)[C@@H]14`: the EC50 is 32 µM in series [2], 31 µM in [4], more than 30 µM in [5] and 32 µM in the series with Influenza B virus. Moreover, the selectivity ratio stood at 1 in [3], 1 in series [9] and 1.1 in series [10]. Moreover, the CC50 in series [6] came to 32 µM; in [7], 30 µM; in [8], 34 µM; in [11], 32 µM.

Regarding `COC(=O)[C@]1(C)CCC[C@]2(C)[C@H]3C[C@H]4C(C(C)C)=C[C@]3(CC[C@H]21)[C@@H]1C(=O)CCC(=O)[C@@H]14`, the EC50 in series [2] was more than 100 µM; in [4] it was more than 100 µM; in [5], more than 100 µM; with Influenza B virus, 32 µM. In addition, the selectivity ratio in series [3] was more than 3.1. For the same compound, the CC50 in [6], in series [7], in series [8] and in series [11] was more than 100 µM in each case.

In the case of `COC(=O)[C@]1(C)CCC[C@]2(C)[C@H]3C[C@H]4C(C(C)C)=C[C@]3(CC[C@H]21)[C@@H]1C(=O)CC[C@H](OC(=O)CCC(=O)O)[C@@H]14`, the EC50 in series [2] was 88 µM; in series [4], more than 100 µM; in [5] it was more than 100 µM; in the series on Influenza B virus it was more than 100 µM. Also, the CC50 in [6], in series [7], in [8] and in series [11] was more than 100 µM each time. The selectivity ratio in series [9] is more than 1.1.

Regarding `COC(=O)[C@]1(C)CCC[C@]2(C)[C@H]3C[C@H]4C(C(C)C)=C[C@]3(CC[C@H]21)[C@@H]1C(=O)CC[C@H](OC(=O)c2cccnc2)[C@@H]14`, the selectivity ratio in [1] was found to be 1; in [3] it was 1; in series [9], 1; in series [10], 1.1. Moreover, the EC50 came to 3.2 µM in series [2], 32 µM in [4], 32 µM in [5] and 3.2 µM in the series with Influenza B virus. In addition, the CC50 in [6] was found to be 3.2 µM; in series [7], 33 µM; in series [8], 35 µM; in [11], 3.2 µM.

As for `COC(=O)[C@]1(C)CCC[C@]2(C)[C@H]3C[C@H]4C(C(C)C)=C[C@]3(CC[C@H]21)[C@@H]1C(=O)CC[C@H](OC(=O)/C=C/c2ccccc2)[C@@H]14`, the EC50 was more than 9 µM in series [2], 31 µM in series [4], more than 17 µM in [5] and 10 µM with Influenza B virus. In addition, the selectivity ratio was 2.4 in [3] and 1.1 in series [10]. For the same compound, the CC50 in series [6] came to 9 µM; in series [7] it was 17 µM; in series [8], 35 µM; in series [11] it was 24 µM.

Regarding `COC(=O)[C@]1(C)CCC[C@]2(C)[C@H]3C[C@H]4C(=C(C)C)C5O[C@@]6(O)CCC(=O)[C@H]4[C@@H]6[C@@]53CC[C@H]21`, the CC50 in series [12] was found to be 59 µM. In the series with Hepatitis B virus, this compound returned an EC50 of more than 10 µM and an EC90 of more than 10 µM. In addition, the inhibition at 20 µM in the series on Hepatitis C virus was found to be 68.4%. For the same compound, the selectivity ratio at 20 µM in [13] was more than 1. Moreover, the “response, % of control” value in series [14] (huh-7, 20 µM) turned out to be 151.2%.

By EC50 is commonly meant the concentration that produces a half-maximal response. For orientation: CC50 means the concentration at which the toxic effect on the cells reaches its halfway point. A high value points to lower toxicity to the cells. In general, EC90 refers to the point of the concentration-response curve where the effect stands at 90%. Low values mean greater potency, high ones weaker potency. One may read the inhibition as how much of the control response was suppressed.

(Values after ChEMBL document CHEMBL3616462, “Synthesis and antiviral activity of maleopimaric and quinopimaric acids' derivatives” (Bioorg Med Chem, 2015).)
